Key:
[1] = tested on: NCI-H322M; assay: Anticancer activity against human NCI-H322M cells assessed as cell growth at 10^-5 M after 48 hrs by SRB assay; format: functional; conditions: read-out: Activity
[2] = tested on: PC-3; assay: Anticancer activity against human PC3 cells assessed as cell growth at 10^-5 M after 48 hrs by SRB assay; format: functional; conditions: PC-3, 48 h, read-out: Activity
[3] = tested on: NCI/ADR-RES; assay: Anticancer activity against human NCI/ADR-RES cells assessed as cell growth at 10^-5 M after 48 hrs by SRB assay; format: functional; conditions: read-out: Activity
[4] = tested on: SK-OV-3; assay: Anticancer activity against human SKOV3 cells assessed as cell growth at 10^-5 M after 48 hrs by SRB assay; format: functional; conditions: SK-OV-3, 48 h, read-out: Activity
[5] = tested on: OVCAR-5; assay: Anticancer activity against human OVCAR5 cells assessed as cell growth at 10^-5 M after 48 hrs by SRB assay; format: functional; conditions: OVCAR-5, 48 h, read-out: Activity
[6] = tested on: K562; assay: Anticancer activity against human K562 cells assessed as cell growth at 10^-5 M after 48 hrs by SRB assay; format: functional; conditions: K562, 48 h, read-out: Activity
Method in brief: (§1)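 NCI-60 single-dose screen at one concentration. Cells grown in RPMI 1640 with 5% FBS and 2 mM L-glutamine, plated at 5000–40,000 cells/well, and pre-incubated 24 h at 37 °C in 5% CO2 before DMSO-dissolved drug was added. Cells fixed with TCA, SRB-stained, absorbance read at 515 nm. Percent growth calculated against time-zero and untreated control plates.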

[7] = tested on: MDA-MB-435; assay: Anticancer activity against human MDA-MB-435 cells assessed as cell growth at 10^-5 M after 48 hrs by SRB assay; format: functional; conditions: MDA-MB-435, 48 h, read-out: Activity
[8] = tested on: SW-620; assay: Anticancer activity against human SW620 cells assessed as cell growth at 10^-5 M after 48 hrs by SRB assay; format: functional; conditions: SW-620, 48 h, read-out: Activity
Method in brief: (§2)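 NCI-60 single-dose screen: cells in RPMI 1640 with 5% FBS and 2 mM L-glutamine, plated at 5000–40,000 cells/well by doubling time, and preincubated 24 h at 37 °C. Compound given at one concentration from DMSO stock. Cells TCA-fixed and SRB-stained, absorbance at 515 nm. Percent growth relative to time-zero and untreated controls; inhibition % = 100 − growth %.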

[9] = tested on: UACC-257; assay: Anticancer activity against human UACC257 cells assessed as cell growth at 10^-5 M after 48 hrs by SRB assay; format: functional; conditions: UACC-257, 48 h, read-out: Activity; method in brief: as §2
[10] = tested on: 786-0; assay: Anticancer activity against human 786-0 cells assessed as cell growth at 10^-5 M after 48 hrs by SRB assay; format: functional; conditions: 786-0, 48 h, read-out: Activity; method in brief: as §1
[11] = tested on: IGROV-1; assay: Anticancer activity against human IGROV1 cells assessed as cell growth at 10^-5 M after 48 hrs by SRB assay; format: functional; conditions: IGROV-1, 48 h, read-out: Activity; method in brief: as §1
[12] = tested on: CCRF-CEM; assay: Anticancer activity against human CCRF-CEM cells assessed as cell growth at 10^-5 M after 48 hrs by SRB assay; format: functional; conditions: read-out: Activity; method in brief: as §1
[13] = tested on: CAKI-1; assay: Anticancer activity against human Caki1 cells assessed as cell growth at 10^-5 M after 48 hrs by SRB assay; format: functional; conditions: CAKI-1, 48 h, read-out: Activity; method in brief: as §1
[14] = tested on: SF-295; assay: Anticancer activity against human SF295 cells assessed as cell growth at 10^-5 M after 48 hrs by SRB assay; format: functional; conditions: SF-295, 48 h, read-out: Activity
[15] = tested on: HT-29; assay: Anticancer activity against human HT-29 cells assessed as cell growth at 10^-5 M after 48 hrs by SRB assay; format: functional; conditions: HT-29, 48 h, read-out: Activity; method in brief: as §1
[16] = tested on: RPMI-8226; assay: Anticancer activity against human RPMI8226 cells assessed as cell growth at 10^-5 M after 48 hrs by SRB assay; format: functional; conditions: RPMI-8226, 48 h, read-out: Activity
[17] = tested on: SK-MEL-2; assay: Anticancer activity against human SK-MEL-2 cells assessed as cell growth at 10^-5 M after 48 hrs by SRB assay; format: functional; conditions: SK-MEL-2, 48 h, read-out: Activity
[18] = tested on: UO-31; assay: Anticancer activity against human UO31 cells assessed as cell growth at 10^-5 M after 48 hrs by SRB assay; format: functional; conditions: UO-31, 48 h, read-out: Activity; method in brief: as §2
[19] = tested on: SNB-19; assay: Anticancer activity against human SNB19 cells assessed as cell growth at 10^-5 M after 48 hrs by SRB assay; format: functional; conditions: SNB-19, 48 h, read-out: Activity
[20] = tested on: OVCAR-8; assay: Anticancer activity against human OVCAR8 cells assessed as cell growth at 10^-5 M after 48 hrs by SRB assay; format: functional; conditions: OVCAR-8, 48 h, read-out: Activity
[21] = tested on: SR; assay: Anticancer activity against human SR cells assessed as cell growth at 10^-5 M after 48 hrs by SRB assay; format: functional; conditions: read-out: Activity; method in brief: as §2
[22] = tested on: MCF7; assay: Anticancer activity against human MCF7 cells assessed as cell growth at 10^-5 M after 48 hrs by SRB assay; format: functional; conditions: MCF7, 48 h, read-out: Activity; method in brief: as §1
[23] = tested on: HOP-92; assay: Anticancer activity against human HOP92 cells assessed as cell growth at 10^-5 M after 48 hrs by SRB assay; format: functional; conditions: HOP-92, 48 h, read-out: Activity; method in brief: as §1
[24] = tested on: SF-268; assay: Anticancer activity against human SF268 cells assessed as cell growth at 10^-5 M after 48 hrs by SRB assay; format: functional; conditions: SF-268, 48 h, read-out: Activity
[25] = tested on: Malme-3M; assay: Anticancer activity against human MALME-3M cells assessed as cell growth at 10^-5 M after 48 hrs by SRB assay; format: functional; conditions: read-out: Activity; method in brief: as §1
[26] = tested on: NCI-H226; assay: Anticancer activity against human NCI-H226 cells assessed as cell growth at 10^-5 M after 48 hrs by SRB assay; format: functional; conditions: NCI-H226, 48 h, read-out: Activity
[27] = Antiproliferative activity against human A375P cells after 48 hrs by MTT assay; format: functional, cell-based
Method in brief: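 A375P cells in DMEM with 10% FBS at 37 °C, 5% CO2. Seeded at 5×10³ cells/well, held 24 h, then treated with 12-point 3-fold serial dilutions for 48 h. Viability by MTT reduction. IC50 values are means of triplicate experiments.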

[28] = tested on: T47D; assay: Anticancer activity against human T47D cells assessed as cell growth at 10^-5 M after 48 hrs by SRB assay; format: functional; conditions: read-out: Activity; method in brief: as §2
[29] = tested on: KM12; assay: Anticancer activity against human KM12 cells assessed as cell growth at 10^-5 M after 48 hrs by SRB assay; format: functional; conditions: KM12, 48 h, read-out: Activity; method in brief: as §1
[30] = tested on: HCT-15; assay: Anticancer activity against human HCT15 cells assessed as cell growth at 10^-5 M after 48 hrs by SRB assay; format: functional; conditions: HCT-15, 48 h, read-out: Activity; method in brief: as §1
[31] = tested on: SK-MEL-5; assay: Anticancer activity against human SK-MEL-5 cells assessed as cell growth at 10^-5 M after 48 hrs by SRB assay; format: functional; conditions: SK-MEL-5, 48 h, read-out: Activity
[32] = tested on: A498; assay: Anticancer activity against human A498 cells assessed as cell growth at 10^-5 M after 48 hrs by SRB assay; format: functional; conditions: A498, 48 h, read-out: Activity; method in brief: as §1

SMILES | growth at 10 µM [1] | growth at 10 µM [2] | growth at 10 µM [3] | growth at 10 µM [4] | growth at 10 µM [5] | growth at 10 µM [6] | growth at 10 µM [7] | growth at 10 µM [8] | growth at 10 µM [9] | growth at 10 µM [10] | growth at 10 µM [11] | growth at 10 µM [12] | growth at 10 µM [13] | growth at 10 µM [14] | growth at 10 µM [15] | growth at 10 µM [16] | growth at 10 µM [17] | growth at 10 µM [18] | growth at 10 µM [19] | growth at 10 µM [20] | further results
O=C(NCCNc1nccc(-c2c(-c3cccc(O)c3)nc3sccn23)n1)Nc1cc(C(F)(F)F)cc(C(F)(F)F)c1 | 87% | 51.2% | 87.8% | 89.3% | 96.5% | 72.7% | 9.9% | 73.5% | 57% | 82% | 65.2% | 39.1% | 72.3% | 66.8% | 63.1% | 45.7% | 110% | 73.1% | 90.8% | 52.8% | growth at 10 µM [21]: 65.3%; growth at 10 µM [22]: 67.5%; growth at 10 µM [23]: 74.4%; growth at 10 µM [24]: 69.4%; growth at 10 µM [25]: 60.5%; growth at 10 µM [26]: 101%; IC50 [27]: > 10 µM; growth at 10 µM [28]: 72%; growth at 10 µM [29]: 43.1%; growth at 10 µM [30]: 79.2%; growth at 10 µM [31]: 59.7%; growth at 10 µM [32]: 86%
COc1cccc(-c2nc3sccn3c2-c2ccnc(NCCNC(=O)c3ccccc3)n2)c1 | 110% | 79.7% | 70.5% | 88.5% | 99.1% | 67.5% | 55.2% | 114% | 69.7% | 78.4% | 69.2% | 52.5% | 84.3% | 85.4% | 53.5% | 41.6% | 73.3% | 53.8% | 110% | 62.5% | growth at 10 µM [21]: 79.8%; growth at 10 µM [22]: 81.7%; growth at 10 µM [23]: 77.8%; growth at 10 µM [24]: 92.7%; growth at 10 µM [25]: 26.7%; growth at 10 µM [26]: 79.3%; IC50 [27]: > 10 µM; growth at 10 µM [28]: 61.9%; growth at 10 µM [29]: 87.8%; growth at 10 µM [30]: 81.9%; growth at 10 µM [31]: 55.3%; growth at 10 µM [32]: 66.3%
COc1cccc(-c2nc3sccn3c2-c2ccnc(NCCNC(=O)c3ccccc3O)n2)c1 | 95.6% | 62.8% | 54.6% | 90% | 112% | 59.4% | 54.3% | 119% | 78.7% | 91% | 60.9% | 34.7% | 68.8% | 101% | 96.4% | 26% | 80.7% | 48.6% | 118% | 55.2% | growth at 10 µM [21]: 95%; growth at 10 µM [22]: 88.5%; growth at 10 µM [23]: 75.5%; growth at 10 µM [24]: 93.6%; growth at 10 µM [25]: 57.5%; growth at 10 µM [26]: 97.7%; IC50 [27]: 7.5 µM; growth at 10 µM [28]: 60.1%; growth at 10 µM [29]: 77.2%; growth at 10 µM [30]: 66.1%; growth at 10 µM [31]: 48.6%; growth at 10 µM [32]: 89.7%

From ChEMBL document CHEMBL1914423, “New imidazo[2,1-b]thiazole derivatives: synthesis, in vitro anticancer evaluation, and in silico studies” (Eur J Med Chem, 2011)
